Source: ChEMBL document CHEMBL1138520, “Molecular and conformational determinants of pituitary adenylate cyclase-activating polypeptide (PACAP) for activation of the PAC1 receptor” (J Med Chem, 2009)
Where a SMILES comes first, the peptide text is derived from it. [ ]: non-standard residue; d: D form. Aib = CC(C)(N)C(=O)O

Legend:
[1] = target: T1, Pituitary adenylate cyclase-activating polypeptide type I receptor (Homo sapiens, UniProt P41586); experiment: Agonist activity at human recombinant PAC1 receptor expressed in CHO cells assessed as PACAP38-induced calcium mobilization by FLIPR assay; assay type: functional, cell-based
Summary of the method: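 CHO cells stably expressing recombinant human PAC1, plated 24 h before assay, loaded with fluo-4 AM for 60 min at 37 °C in the dark, then rinsed into HBSS for 15 min at 37 °C. EC50 and efficacy came from nonlinear regression; 4-10 independent assays in duplicate.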
Target sequence in this assay (P41586 whole entry): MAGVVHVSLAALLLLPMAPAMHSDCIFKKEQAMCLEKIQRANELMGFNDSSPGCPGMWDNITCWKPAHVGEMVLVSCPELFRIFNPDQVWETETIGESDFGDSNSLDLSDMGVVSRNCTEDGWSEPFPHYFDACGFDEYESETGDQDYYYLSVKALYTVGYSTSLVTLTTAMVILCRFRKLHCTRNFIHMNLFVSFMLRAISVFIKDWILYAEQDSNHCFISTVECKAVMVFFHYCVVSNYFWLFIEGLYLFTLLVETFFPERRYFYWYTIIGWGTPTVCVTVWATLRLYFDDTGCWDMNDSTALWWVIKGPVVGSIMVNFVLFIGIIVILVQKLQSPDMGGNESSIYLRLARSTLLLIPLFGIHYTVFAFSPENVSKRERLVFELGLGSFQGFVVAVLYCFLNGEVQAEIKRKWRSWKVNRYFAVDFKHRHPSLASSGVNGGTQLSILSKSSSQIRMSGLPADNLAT

[2] = target: T1, Pituitary adenylate cyclase-activating polypeptide type I receptor; experiment: Displacement of [125I]Ac-PACAP27 from human recombinant PAC1 receptor expressed in CHO cells by gamma- counter; assay type: cell-based
Target sequence in this assay (P41586 whole entry): as above

[3] = target: T1, Pituitary adenylate cyclase-activating polypeptide type I receptor; experiment: Agonist activity at human recombinant PAC1 receptor expressed in CHO cells assessed as PACAP38-induced calcium mobilization by FLIPR assay relative to PACAP38; assay type: functional, cell-based
Summary of the method: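 CHO cells stably expressing recombinant human PAC1, plated 24 h before assay, loaded with fluo-4 AM for 60 min at 37 °C in the dark, then rinsed into HBSS for 15 min at 37 °C. Peptide was added 18 s into a 150 s read (ex 480/em 525 nm), at final concentrations of 1 × 10-12 to 1 × 10^-5 M. Response was normalised to 1 × 10^-5 M PACAP38 on each plate. EC50 and efficacy came from nonlinear regression; 4-10 independent assays in duplicate.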
Target sequence in this assay (P41586 21-468 limits assumed): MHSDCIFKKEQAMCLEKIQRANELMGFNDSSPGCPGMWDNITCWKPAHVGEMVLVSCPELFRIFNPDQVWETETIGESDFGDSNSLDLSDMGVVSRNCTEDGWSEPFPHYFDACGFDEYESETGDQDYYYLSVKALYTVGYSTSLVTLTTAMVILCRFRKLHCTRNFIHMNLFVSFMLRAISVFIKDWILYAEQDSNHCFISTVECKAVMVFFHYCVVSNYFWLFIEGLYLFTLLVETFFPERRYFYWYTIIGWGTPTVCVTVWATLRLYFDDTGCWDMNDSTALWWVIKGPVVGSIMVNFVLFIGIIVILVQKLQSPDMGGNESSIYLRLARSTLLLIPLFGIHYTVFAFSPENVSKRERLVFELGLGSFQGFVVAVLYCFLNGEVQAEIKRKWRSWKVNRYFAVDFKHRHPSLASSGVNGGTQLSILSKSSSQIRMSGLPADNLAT

SMILES | EC50 [1] [µM] | IC50 [2] [µM] | Emax [3] [%]
CSCC[C@H](NC(=O)[C@H](CCC(N)=O)NC(=O)[C@H](CCCCN)NC(=O)[C@H](CCCNC(=N)N)NC(=O)[C@H](Cc1ccc(O)cc1)NC(=O)[C@H](CCCNC(=N)N)NC(=O)[C@H](CO)NC(=O)[C@H](Cc1ccc(O)cc1)NC(=O)[C@H](CO)NC(=O)[C@H](CC(=O)O)NC(=O)[C@@H](NC(=O)[C@H](Cc1ccccc1)NC(=O)[C@H](CC(C)C)N1CC[C@H](NC(=O)[C@H](CC(=O)O)NC(=O)[C@H](CO)NC(=O)[C@@H](N)Cc2cnc[nH]2)C1=O)[C@@H](C)O)C(=O)N[C@@H](C)C(=O)N[C@H](C(=O)N[C@@H](CCCCN)C(=O)N[C@@H](CCCCN)C(=O)N[C@@H](Cc1ccc(O)cc1)C(=O)N[C@@H](CC(C)C)C(=O)N[C@@H](C)C(=O)N[C@@H](C)C(=O)N[C@H](C(=O)N[C@@H](CC(C)C)C(=O)NCC(=O)N[C@@H](CCCCN)C(=O)N[C@@H](CCCNC(=N)N)C(=O)N[C@@H](Cc1ccc(O)cc1)C(=O)N[C@@H](CCCCN)C(=O)N[C@@H](CCC(N)=O)C(=O)N[C@@H](CCCNC(=N)N)C(=O)N[C@H](C(=O)N[C@@H](CCCCN)C(=O)N[C@@H](CC(N)=O)C(=O)N[C@@H](CCCCN)C(N)=O)C(C)C)C(C)C)C(C)C | 2.48 | 0.775 | 38.2
CC[C@H](C)[C@H](NC(=O)CNC(=O)[C@H](CCCC(=O)O)NC(=O)[C@H](CO)NC(=O)[C@@H](N)Cc1cnc[nH]1)C(=O)N[C@@H](Cc1ccccc1)C(=O)N[C@H](C(=O)N[C@@H](CC(=O)O)C(=O)N[C@@H](CO)C(=O)N[C@@H](Cc1ccc(O)cc1)C(=O)N[C@@H](CO)C(=O)N[C@@H](CCCNC(=N)N)C(=O)N[C@@H](Cc1ccc(O)cc1)C(=O)N[C@@H](CCCNC(=N)N)C(=O)N[C@@H](CCCCN)C(=O)N[C@@H](CCC(N)=O)C(=O)N[C@@H](CCSC)C(=O)N[C@@H](C)C(=O)N[C@H](C(=O)N[C@@H](CCCCN)C(=O)N[C@@H](CCCCN)C(=O)N[C@@H](Cc1ccc(O)cc1)C(=O)N[C@@H](CC(C)C)C(=O)N[C@@H](C)C(=O)N[C@@H](C)C(=O)N[C@H](C(=O)N[C@@H](CC(C)C)C(N)=O)C(C)C)C(C)C)[C@@H](C)O | 0.834 | 0.818 | 29.3
CC[C@H](C)[C@H](NC(=O)CNC(=O)[C@H](CC(=O)O)N(C)C(=O)[C@H](CO)NC(=O)[C@@H](N)Cc1cnc[nH]1)C(=O)N[C@@H](Cc1ccccc1)C(=O)N[C@H](C(=O)N[C@@H](CC(=O)O)C(=O)N[C@@H](CO)C(=O)N[C@@H](Cc1ccc(O)cc1)C(=O)N[C@@H](CO)C(=O)N[C@@H](CCCNC(=N)N)C(=O)N[C@@H](Cc1ccc(O)cc1)C(=O)N[C@@H](CCCNC(=N)N)C(=O)N[C@@H](CCCCN)C(=O)N[C@@H](CCC(N)=O)C(=O)N[C@@H](CCSC)C(=O)N[C@@H](C)C(=O)N[C@H](C(=O)N[C@@H](CCCCN)C(=O)N[C@@H](CCCCN)C(=O)N[C@@H](Cc1ccc(O)cc1)C(=O)N[C@@H](CC(C)C)C(=O)N[C@@H](C)C(=O)N[C@@H](C)C(=O)N[C@H](C(=O)N[C@@H](CC(C)C)C(=O)NCC(=O)N[C@@H](CCCCN)C(=O)N[C@@H](CCCNC(=N)N)C(=O)N[C@@H](Cc1ccc(O)cc1)C(=O)N[C@@H](CCCCN)C(=O)N[C@@H](CCC(N)=O)C(=O)N[C@@H](CCCNC(=N)N)C(=O)N[C@H](C(=O)N[C@@H](CCCCN)C(=O)N[C@@H](CC(N)=O)C(=O)N[C@@H](CCCCN)C(N)=O)C(C)C)C(C)C)C(C)C)[C@@H](C)O | 0.219 | 0.0104 | 92.5

These reach a lower EC50 [1]. Values come first.

EC50 [1] [µM] | IC50 [2] [µM] | Emax [3] [%] | SMILES
0.0206 | 0.0106 | 90.5 | CC[C@H](C)[C@H](NC(=O)CNC(=O)[C@H](CCC(=O)O)NC(=O)[C@H](CO)NC(=O)[C@@H](N)Cc1cnc[nH]1)C(=O)N[C@@H](Cc1ccccc1)C(=O)N[C@H](C(=O)N[C@@H](CC(=O)O)C(=O)N[C@@H](CO)C(=O)N[C@@H](Cc1ccc(O)cc1)C(=O)N[C@@H](CO)C(=O)N[C@@H](CCCNC(=N)N)C(=O)N[C@@H](Cc1ccc(O)cc1)C(=O)N[C@@H](CCCNC(=N)N)C(=O)N[C@@H](CCCCN)C(=O)N[C@@H](CCC(N)=O)C(=O)N[C@@H](CCSC)C(=O)N[C@@H](C)C(=O)N[C@H](C(=O)N[C@@H](CCCCN)C(=O)N[C@@H](CCCCN)C(=O)N[C@@H](Cc1ccc(O)cc1)C(=O)N[C@@H](CC(C)C)C(=O)N[C@@H](C)C(=O)N[C@@H](C)C(=O)N[C@H](C(=O)N[C@@H](CC(C)C)C(N)=O)C(C)C)C(C)C)[C@@H](C)O
0.0041 | 0.0066 | 90.5 | CC[C@H](C)[C@H](NC(=O)CNC(=O)[C@H](CC(=O)O)NC(=O)[C@@H](CO)NC(=O)[C@@H](N)Cc1cnc[nH]1)C(=O)N[C@@H](Cc1ccccc1)C(=O)N[C@H](C(=O)N[C@@H](CC(=O)O)C(=O)N[C@@H](CO)C(=O)N[C@@H](Cc1ccc(O)cc1)C(=O)N[C@@H](CO)C(=O)N[C@@H](CCCNC(=N)N)C(=O)N[C@@H](Cc1ccc(O)cc1)C(=O)N[C@@H](CCCNC(=N)N)C(=O)N[C@@H](CCCCN)C(=O)N[C@@H](CCC(N)=O)C(=O)N[C@@H](CCSC)C(=O)N[C@@H](C)C(=O)N[C@H](C(=O)N[C@@H](CCCCN)C(=O)N[C@@H](CCCCN)C(=O)N[C@@H](Cc1ccc(O)cc1)C(=O)N[C@@H](CC(C)C)C(=O)N[C@@H](C)C(=O)N[C@@H](C)C(=O)N[C@H](C(=O)N[C@@H](CC(C)C)C(=O)NCC(=O)N[C@@H](CCCCN)C(=O)N[C@@H](CCCNC(=N)N)C(=O)N[C@@H](Cc1ccc(O)cc1)C(=O)N[C@@H](CCCCN)C(=O)N[C@@H](CCC(N)=O)C(=O)N[C@@H](CCCNC(=N)N)C(=O)N[C@H](C(=O)N[C@@H](CCCCN)C(=O)N[C@@H](CC(N)=O)C(=O)N[C@@H](CCCCN)C(N)=O)C(C)C)C(C)C)C(C)C)[C@@H](C)O
0.0043 | 0.0072 | 94.8 | CC[C@H](C)[C@H](NC(=O)CNC(=O)[C@H](CC(=O)O)NC(=O)C(C)(C)NC(=O)[C@@H](N)Cc1cnc[nH]1)C(=O)N[C@@H](Cc1ccccc1)C(=O)N[C@H](C(=O)N[C@@H](CC(=O)O)C(=O)N[C@@H](CO)C(=O)N[C@@H](Cc1ccc(O)cc1)C(=O)N[C@@H](CO)C(=O)N[C@@H](CCCNC(=N)N)C(=O)N[C@@H](Cc1ccc(O)cc1)C(=O)N[C@@H](CCCNC(=N)N)C(=O)N[C@@H](CCCCN)C(=O)N[C@@H](CCC(N)=O)C(=O)N[C@@H](CCSC)C(=O)N[C@@H](C)C(=O)N[C@H](C(=O)N[C@@H](CCCCN)C(=O)N[C@@H](CCCCN)C(=O)N[C@@H](Cc1ccc(O)cc1)C(=O)N[C@@H](CC(C)C)C(=O)N[C@@H](C)C(=O)N[C@@H](C)C(=O)N[C@H](C(=O)N[C@@H](CC(C)C)C(=O)NCC(=O)N[C@@H](CCCCN)C(=O)N[C@@H](CCCNC(=N)N)C(=O)N[C@@H](Cc1ccc(O)cc1)C(=O)N[C@@H](CCCCN)C(=O)N[C@@H](CCC(N)=O)C(=O)N[C@@H](CCCNC(=N)N)C(=O)N[C@H](C(=O)N[C@@H](CCCCN)C(=O)N[C@@H](CC(N)=O)C(=O)N[C@@H](CCCCN)C(N)=O)C(C)C)C(C)C)C(C)C)[C@@H](C)O (H-H[Aib]DGIFTDSYSRYRKQMAVKKYLAAVLGKRYKQRVKNK-NH2)
